The record followed here is ChEMBL document CHEMBL3739318, “Orally Bioavailable Metal Chelators and Radical Scavengers: Multifunctional Antioxidants for the Coadjutant Treatment of Neurodegenerative Diseases” (J Med Chem, 2015).

Activity calls are given as the source filed them. The rule behind the calls is not given here.

Data set [1] concerns SH-SY5Y. Nature of the data set: Neuroprotective activity against Fenton reagent-induced ROS generation-stimulated cytotoxicity in human SH-SY5Y cells assessed as cell viability at 1 mM after 2 hrs by MTS assay. Format: functional, cell-based. The essentials:
(§1)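 Cells in 96-well format exposed 2 h to Fenton reagent (1 mM H2O2 + 1 mM Fe2+) with or without 1 mM compound in 0.16% DMSO. Viability by MTS assay, normalized to untreated cells without Fenton reagent (100%). Mean ± SEM, n = 4. ANOVA.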
Background: Tetrazolium assays rely on reduction of a dye to a coloured formazan, in cell work by metabolically active cells.

Data set [2] concerns ARPE-19. Nature of the data set: Neuroprotective activity against Fenton reagent-induced ROS generation in human ARPE19 cells assessed as increase in GSH level at 1 mM after 2 hrs by DTNB method. Format: functional, cell-based. A digest of the protocol:
(§2)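 Cells grown in 60 or 150 mm dishes and exposed 2 h to Fenton reagent (1 mM H2O2 + 1 mM Fe2+) with or without 1 mM compound in 0.16% DMSO. Intracellular glutathione then measured. Mean ± SEM, n = 6. ANOVA.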

The test system of data set [3] is SH-SY5Y. Nature of the data set: Neuroprotective activity against Fenton reagent-induced ROS generation in human SH-SY5Y cells assessed as increase in GSH level at 1 mM after 2 hrs by DTNB method. The class given is functional, cell-based. The essentials:
as §2

Data set [4] concerns ARPE-19. Nature of the data set: Neuroprotective activity against Fenton reagent-induced ROS generation-stimulated cytotoxicity in human ARPE19 cells assessed as cell viability at 1 mM after 2 hrs by MTS assay. The class given is functional, cell-based. The essentials:
as §1

Data set [5] can be described thus: Cytotoxicity against human ARPE19 cells assessed as reduction in cell viability at 1 mM after 2 hrs by MTS assay. The following applies: arpe-19, 2 h, 1000 µM. The class given is cell-based. The essentials: (§3)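 ARPE-19 grown in DMEM + 4% FBS and SH-SY5Y in EMEM/F12 + 10% FBS, at 37 °C, 5% CO2. Plated at 1 × 10^4 cells/well. Exposed 2 h to 1 mM compound (0.16% DMSO) without oxidant. Viability by MTS. Mean ± SEM, n = 4, ANOVA versus blank control.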

In data set [6] the test system is SH-SY5Y. As to the kind of experiment: Cytotoxicity against human SH-SY5Y cells assessed as reduction in cell viability at 1 mM after 2 hrs by MTS assay. Format: cell-based. The following applies: 1000 µM. A digest of the protocol: as §3
In data set [7] the test system is ARPE-19. Nature of the data set: Neuroprotective activity against Fenton reagent-induced hydroxy radical-stimulated cytotoxicity in human ARPE19 cells assessed as cell survival at 1 to 1000 uM preincubated for 1 hr followed by Fenton reagent challenge for 2 hrs by fluorescence-based LIVE/DEAD viability/cytotoxicity assay. The class given is functional. The essentials: (§4)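 After a PBS wash, cells preincubated 1 h at 37 °C in serum-free medium with 1–1000 μM compound. Fenton reagent (Fe2+/H2O2, 100 μM final) then added for 2 h. Stained 15 min at 37 °C with calcein AM 8 μM and EthD-1 16 μM. Fluorescence read at 494/517 and 528/617 nm. % live cells calculated from blank-corrected single-dye controls; dead-cell control 70% ethanol. Mean ± SEM, n = 6.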

For data set [8], the system named is SH-SY5Y. Nature of the data set: Neuroprotective activity against Fenton reagent-induced hydroxy radical-stimulated cytotoxicity in human SH-SY5Y cells assessed as cell survival at 1 to 1000 uM preincubated for 1 hr followed by Fenton reagent challenge for 2 hrs by fluorescence-based LIVE/DEAD viability/cytotoxicity assay. The class given is functional. The essentials:
as §4

A short description of data set [9]: Metal chelating activity assessed as stoichiometric ratio of compound to Ca2+ ion at 0.1 to 0.5 mM of compound and metal ion mixture after 45 mins by spectrophotometric analysis. Format: physicochemical. The settings on record: 0.75 h, 500 µM. The essentials: (§5)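 Job continuous-variation method at 23 °C. Compound dissolved in acetonitrile, then diluted to 0.1 mM stock in 1 mM acetate pH 6.5. Compound + ion at constant total 0.1–0.5 mM with varied mole fraction. After 45 min equilibration, UV absorbance scanned 210–310 nm. Stoichiometry taken from the intersection of lines. Mean ± SD, n = 3.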

Data set [10] can be described thus: Metal chelating activity assessed as stoichiometric ratio of compound to Mn2+ ion at 0.1 to 0.5 mM of compound and metal ion mixture after 45 mins by spectrophotometric analysis. Format: physicochemical. The following applies: 0.75 h, 500 µM. A digest of the protocol: as §5
The nature of data set [11]: Metal chelating activity assessed as stoichiometric ratio of compound to Cu2+ ion at 0.1 to 0.5 mM of compound and metal ion mixture after 45 mins by spectrophotometric analysis. Format: physicochemical. The settings on record: 0.75 h, 500 µM. A digest of the protocol: as §5
Data set [12] in a line: Metal chelating activity assessed as stoichiometric ratio of compound to Fe3+ ion at 0.1 to 0.5 mM of compound and metal ion mixture after 45 mins by spectrophotometric analysis. The class given is physicochemical. The settings on record: 0.75 h, 500 µM. The essentials:
as §5

Data set [13] is described as follows: Metal chelating activity assessed as stoichiometric ratio of compound to Mg2+ ion at 0.1 to 0.5 mM of compound and metal ion mixture after 45 mins by spectrophotometric analysis. The settings on record: 0.75 h, 500 µM. The class given is physicochemical. A digest of the protocol:
as §5

Data set [14] is described as follows: Metal chelating activity assessed as stoichiometric ratio of compound to Fe2+ ion at 0.1 to 0.5 mM of compound and metal ion mixture after 45 mins by spectrophotometric analysis. Format: physicochemical. The following applies: 0.75 h, 500 µM. The essentials:
as §5

Data set [15] is described as follows: Metal chelating activity assessed as stoichiometric ratio of compound to Cu+ ion at 0.1 to 0.5 mM of compound and metal ion mixture after 45 mins by spectrophotometric analysis. The class given is physicochemical. The settings on record: 0.75 h, 500 µM. A digest of the protocol:
as §5

A short description of data set [16]: Metal chelating activity assessed as stoichiometric ratio of compound to Zn2+ ion at 0.1 to 0.5 mM of compound and metal ion mixture after 45 mins by spectrophotometric analysis. Format: physicochemical. The settings on record: 0.75 h, 500 µM. A digest of the protocol: as §5
Data set [17] is described as follows: Drug uptake in neural retina of C57BL/6 mouse assessed per mg of protein at 80 mg/kg, po administered everyday for 14 days by HPLC-MS analysis. The following applies: in vivo, 336 h. The class given is ADME, organism-based. A digest of the protocol: (§6)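 C57BL/6 mice fed chow containing 0.05% compound (~80 mg/kg/day average) for 14 days. Perfused with PBS; brain, lens and neural retina homogenized in ice-cold 10 mM acetate pH 4 with internal standard. Extracted with TCA precipitation and chloroform. Analyzed by reverse-phase C18 HPLC.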

Data set [18] is described as follows: Drug uptake in lens of C57BL/6 mouse assessed per mg of protein at 80 mg/kg, po administered everyday for 14 days by HPLC-MS analysis. Format: ADME, organism-based, Lens of camera-type eye. The settings on record: in vivo, 336 h. A digest of the protocol: as §6

As for `COc1nc(N2CCCC2)nc(OC)c1O`, the result in data set [1], in data set [2], in data set [3] and in data set [4] was Active. In addition, the Activity entry in data set [5] and in data set [6] was “Non-toxic” each time.

As for `c1cnc(N2CCCC2)nc1`, the outcome in data set [1], in [7], in [4] and in data set [8] was inactive. The outcome in data set [2] and in data set [3] was Active. Moreover, the Activity entry in data set [5] and in data set [6] was “Non-toxic” each time.

On to `COc1cc(OC)nc(N2C(=O)CCCC2=O)n1`, for which the outcome in data set [1], in data set [2], in [3] and in data set [4] was Active. Further, the Ratio came to 0 in data set [9]; 1.95 in [10]; 1.96 in data set [11]; 2.08 in data set [12]; 0 in data set [13]; 1.96 in data set [14]. Further, the results for the Ratio in data set [15] and in data set [16] were 1.9 and 2.06, respectively. Besides, the Activity entry in data set [5] and in data set [6] was “Non-toxic” each time.

On to `c1cnc(N2CCCCC2)nc1`, for which the result in [1] and in data set [4] was inactive. The result in [2] and in data set [3] was Active. The Activity entry in [5] and in [6] was “Non-toxic” throughout.

For `COc1cc(OC)nc(N2CCCC2)n1`, the result in [1], in data set [7], in data set [4] and in [8] was inactive. For the same compound, the outcome in data set [2] and in data set [3] was Active. The Activity result in data set [5] and in data set [6] was “Non-toxic” each time.

Turning to `Oc1cnc(N2CCCC2)nc1`, the result in data set [1], in data set [2], in [3] and in [4] was Active. For the same compound, the Activity result in data set [5] and in data set [6] was “Non-toxic” throughout.

As to `O=C1CCCC(=O)N1c1ncc(O)cn1`, the result in [1], in [2], in data set [3] and in [4] was Active. Besides, the Ratio in [9] is listed as 0; in data set [10], 1.91; in [11], 1.75; in data set [12] it was 1.92; in data set [13], 0; in data set [14] it was 1.85. Besides, the results for the Ratio in [15] and in data set [16] were 1.86 and 1.99, respectively. For the same compound, the Activity result in [5] and in data set [6] was “Non-toxic” each time. Further, the Drug uptake entry in data set [17] and in [18] was “Active” each time.

For `COc1nc(N2CCCCC2)nc(OC)c1O`, the outcome in [1], in [2], in data set [3] and in data set [4] was Active. Moreover, the Activity entry in data set [5] and in data set [6] was “Non-toxic” in each case.

In the case of `COc1nc(N2C(=O)CCCC2=O)nc(OC)c1O`, the outcome in data set [1], in [2], in data set [3] and in data set [4] was Active. Moreover, the Ratio is 0 in [9]; 2.12 in data set [10]; 1.86 in [11]; 1.82 in data set [12]; 0 in [13]; 1.97 in data set [14]. In addition, the Ratio in [15] was 1.97; in data set [16], 2.09. The Activity entry in data set [5] and in data set [6] was “Non-toxic” each time. Besides, the Drug uptake entry in data set [17] and in data set [18] was “Active” throughout.

In the case of `COc1cc(OC)nc(N2C(=O)CCC2=O)n1`, the result in [1], in [2], in data set [3] and in data set [4] was Active. Besides, the Ratio in data set [9] was 0; in data set [10] it was 2.04; in data set [11] it was 2.01; in [12], 2.05; in data set [13] it was 0; in data set [14], 2.02. In addition, the figures for the Ratio in [15] and in [16] were 1.92 and 2.07, respectively. The Activity entry in data set [5] and in data set [6] was “Non-toxic” each time.

For the compound `O=C1CCCC(=O)N1c1ncccn1`, the result in data set [1], in data set [2], in [3] and in [4] was Active. Further, the Ratio in [9] came to 0; in data set [10] it was 1.83; in data set [11], 2.01; in data set [12], 1.8; in [13], 0; in data set [14], 2.13. Besides, the results for the Ratio in data set [15] and in [16] were 1.9 and 2.17, respectively. Also, the Activity entry in data set [5] and in data set [6] was “Non-toxic” each time.

As for `Oc1cnc(N2CCCCC2)nc1`, the result in data set [1], in data set [2], in data set [3] and in data set [4] was Active. For the same compound, the Activity result in data set [5] and in data set [6] was “Non-toxic” throughout.

As for `O=C1CCC(=O)N1c1ncccn1`, the outcome in [1], in [2], in data set [3] and in data set [4] was Active. Besides, the Ratio was 0 in [9]; 1.98 in [10]; 2.28 in data set [11]; 2.01 in [12]; 0 in data set [13]; 2.06 in data set [14]. In addition, the Ratio in [15] is on record as 2.01; in [16] it was 1.87. Moreover, the Activity result in data set [5] and in data set [6] was “Non-toxic” in each case.

Consider `COc1cc(OC)nc(N2CCCCC2)n1`, for which the result in data set [1] and in data set [4] was inactive. Also, the result in data set [2] and in [3] was Active. Moreover, the Activity result in data set [5] and in [6] was “Non-toxic” throughout.
